The target of test [1] is T1, Histone deacetylase 6 (Danio rerio) (UniProt F8W4B7).
T1 sequence (whole entry): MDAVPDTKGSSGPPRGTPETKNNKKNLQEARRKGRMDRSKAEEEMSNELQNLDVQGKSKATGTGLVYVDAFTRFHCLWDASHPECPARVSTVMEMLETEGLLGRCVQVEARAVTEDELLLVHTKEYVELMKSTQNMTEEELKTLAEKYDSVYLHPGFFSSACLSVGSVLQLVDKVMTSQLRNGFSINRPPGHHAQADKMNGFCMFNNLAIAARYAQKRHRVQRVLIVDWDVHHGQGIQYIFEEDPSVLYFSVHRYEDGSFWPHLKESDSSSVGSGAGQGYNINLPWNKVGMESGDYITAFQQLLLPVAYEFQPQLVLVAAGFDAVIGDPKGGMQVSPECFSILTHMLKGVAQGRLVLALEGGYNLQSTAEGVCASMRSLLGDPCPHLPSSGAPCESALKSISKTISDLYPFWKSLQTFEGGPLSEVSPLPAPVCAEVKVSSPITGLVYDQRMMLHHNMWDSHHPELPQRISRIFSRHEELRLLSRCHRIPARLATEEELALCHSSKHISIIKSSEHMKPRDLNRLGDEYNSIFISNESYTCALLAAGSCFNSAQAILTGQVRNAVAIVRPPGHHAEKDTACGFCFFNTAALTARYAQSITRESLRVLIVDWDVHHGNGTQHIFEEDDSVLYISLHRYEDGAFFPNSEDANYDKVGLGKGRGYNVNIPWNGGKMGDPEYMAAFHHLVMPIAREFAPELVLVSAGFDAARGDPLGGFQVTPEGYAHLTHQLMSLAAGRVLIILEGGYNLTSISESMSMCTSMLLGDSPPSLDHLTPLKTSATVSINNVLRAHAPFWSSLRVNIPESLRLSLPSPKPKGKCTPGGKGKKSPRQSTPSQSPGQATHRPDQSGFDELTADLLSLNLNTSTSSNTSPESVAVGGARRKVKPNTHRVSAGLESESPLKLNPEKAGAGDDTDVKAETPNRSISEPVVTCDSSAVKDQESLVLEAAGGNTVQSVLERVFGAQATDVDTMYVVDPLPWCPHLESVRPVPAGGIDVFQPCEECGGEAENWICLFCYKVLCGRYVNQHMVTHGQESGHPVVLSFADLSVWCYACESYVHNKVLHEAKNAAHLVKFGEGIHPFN
Nature of the test: Irreversible inhibition of Danio rerio HDAC6 using RHKK(Ac)-AMC as fluorogenic substrate at 100 uM preincubated for 1 hr followed by dialysis for 21 hrs and substrate addition for 30 mins by microplate reader analysis. Particulars: Sf9. The procedure, abridged: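 zCD2 at 1 μM was incubated with 100 μM inhibitor for 1 h, then dialysed at 4 °C against HEPES pH 7.5 buffer with 0.25% DMSO, overnight, sampled at 6 and 21 h. Each sample was mixed with 250 μM RHKK(Ac)-AMC (pre-mix level) for 30 min. Trypsin/TSA developer was then added and fluorescence read at ex 360/em 460. Triplicates.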

Test [2] addresses T2, Protein deacetylase HDAC6 (Homo sapiens) (UniProt Q9UBN7).
T2 sequence (whole entry): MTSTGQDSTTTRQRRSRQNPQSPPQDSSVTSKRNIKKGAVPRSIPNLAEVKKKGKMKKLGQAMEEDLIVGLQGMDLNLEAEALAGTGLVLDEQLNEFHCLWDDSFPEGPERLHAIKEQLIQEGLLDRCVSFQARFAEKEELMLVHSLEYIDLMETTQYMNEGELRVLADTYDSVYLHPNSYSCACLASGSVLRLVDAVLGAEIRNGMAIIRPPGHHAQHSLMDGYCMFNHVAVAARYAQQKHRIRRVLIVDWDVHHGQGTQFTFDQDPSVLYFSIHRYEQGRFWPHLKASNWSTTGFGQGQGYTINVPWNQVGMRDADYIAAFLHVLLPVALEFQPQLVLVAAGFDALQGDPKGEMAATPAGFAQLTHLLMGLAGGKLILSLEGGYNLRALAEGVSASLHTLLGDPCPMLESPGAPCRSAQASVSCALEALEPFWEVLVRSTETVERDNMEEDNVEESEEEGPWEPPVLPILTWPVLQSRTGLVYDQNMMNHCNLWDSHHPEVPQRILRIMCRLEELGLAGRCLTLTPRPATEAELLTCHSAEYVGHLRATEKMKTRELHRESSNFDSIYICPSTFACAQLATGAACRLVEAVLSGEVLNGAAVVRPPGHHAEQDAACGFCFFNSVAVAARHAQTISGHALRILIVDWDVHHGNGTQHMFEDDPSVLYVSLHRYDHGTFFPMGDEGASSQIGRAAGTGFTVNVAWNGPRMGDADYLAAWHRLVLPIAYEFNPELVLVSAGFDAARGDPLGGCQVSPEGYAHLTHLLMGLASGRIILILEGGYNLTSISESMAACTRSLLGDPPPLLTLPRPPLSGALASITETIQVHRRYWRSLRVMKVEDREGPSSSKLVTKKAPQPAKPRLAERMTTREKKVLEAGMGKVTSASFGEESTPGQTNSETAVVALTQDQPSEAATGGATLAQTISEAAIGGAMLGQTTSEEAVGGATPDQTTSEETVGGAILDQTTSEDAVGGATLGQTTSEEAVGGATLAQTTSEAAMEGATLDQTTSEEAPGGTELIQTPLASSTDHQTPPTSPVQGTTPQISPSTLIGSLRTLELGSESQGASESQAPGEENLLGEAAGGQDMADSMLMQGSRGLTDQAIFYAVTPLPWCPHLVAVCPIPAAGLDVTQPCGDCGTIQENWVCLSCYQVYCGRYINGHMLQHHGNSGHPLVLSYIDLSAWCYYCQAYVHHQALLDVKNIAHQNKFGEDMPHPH
The test can be described thus: Binding affinity to N-terminal GST tagged human recombinant HDAC6 (1 to 1215 residues) expressed in Sf9 insect cells using Z-Lys(Ac)-AMC as fluorogenic substrate assessed as induced-fit mechanism by measuring hyperbolic relationship between Kobs and inhibitor concentration measured every 0.5 mins for 45 mins. The method, boiled down:
(§1)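 Finals were 220 pg/μL enzyme, 93.0 μM ZMAL (5× KM; KM 19.27 μM) and 20 ng/μL trypsin. AMC read continuously (ex 360/em 460) at 37 °C. Curves fitted for kobs, then kobs vs [I] fitted; triplicates.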

Test [3] concerns the target T2, Protein deacetylase HDAC6 (Homo sapiens). Nature of the test: Irreversible inhibition of N-terminal GST tagged human recombinant HDAC6 (1 to 1215 residues) expressed in Sf9 insect cells using Z-Lys(Ac)-AMC as fluorogenic substrate at 6.5 uM preincubated for 1 hr followed by 100-fold dilution and substrate addition measured every 0.5 mins for 60 mins by microplate reader analysis. The method, boiled down: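 It was then diluted 100-fold in buffer or in inhibitor at the original concentration. Finals were 220 pg/μL enzyme, 93 μM ZMAL and 20 ng/μL trypsin. AMC release was read every 0.5 min for 60 min at 37 °C; triplicates.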

Test [4] has the same target. Nature of the test: Binding affinity to N-terminal GST tagged human recombinant HDAC6 (1 to 1215 residues) expressed in Sf9 insect cells using Z-Lys(Ac)-AMC as fluorogenic substrate assessed as single step slow binding mechanism by measuring linear relationship between Kobs and inhibitor concentration measured every 0.5 mins for 45 mins. The method, boiled down:
as §1

Activity calls are given as the source filed them. The calls are words filed in the database; no cut-off is given here.

On to `FC(F)c1nnc(-c2cnc(NCc3ccccc3)nc2)o1`, for which the inhibition entry in test [1] is “Active”. Besides, in test [2], the result was Active.
`FC(F)(F)c1nnc(-c2cnc(NCc3ccccc3)nc2)o1`: the inhibition result in test [3] is “inactive”. Also, in test [4], the result was Active.

The values are drawn from ChEMBL document CHEMBL5365542, “Difluoromethyl-1,3,4-oxadiazoles Are Selective, Mechanism-Based, and Essentially Irreversible Inhibitors of Histone Deacetylase 6” (J Med Chem, 2023).
